The source of these data is ChEMBL document CHEMBL1158179, “Facile synthesis of dithiatetraaza-macrocycles of potential anti-inflammatory activity” (Eur J Med Chem, 2008).

The subject of series [1] is Rattus norvegicus. Description: Antiinflammatory activity against carrageenan-induced paw edema in Wister albino rat at 50 mg/kg, ip administered 1 hr before inflammation induction assessed after 4 hrs. It is filed as functional. Particulars: route intraperitoneal. In a few lines:
(§1)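 Wistar albino rats of either sex (pregnant females excluded), 160–190 g, 6 per group, kept at 22 °C on a 12 h light/dark cycle. Agent in DMSO given i.p. 1 h before 0.1 ml of 1% carrageenan in saline was injected subcutaneously into the right hind paw. Controls got DMSO. Oedema was paw volume by plethysmometer minus initial volume. Values are % inhibition = (Vc−Vt)/Vc×100; means ± SE, one-way ANOVA with LSD, p<0.05.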

For series [2], the system named is Rattus norvegicus. Description: Antiinflammatory activity against carrageenan-induced paw edema in Wister albino rat at 50 mg/kg, ip administered 1 hr before inflammation induction assessed after 4 hrs relative to indomethacin. Particulars: route intraperitoneal. It is filed as functional. In outline: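 Same rat carrageenan paw oedema protocol: i.p. dosing in DMSO 1 h before carrageenan, with paw volume read by plethysmometer at 4 h. Potency is the % oedema inhibition of the test group divided by that of the indomethacin (10 mg/kg i.p.) group.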

For series [3], the system named is Mus musculus. Description: Toxicity in albino mouse at 500 mg/kg, ip assessed as mortality after 24 hrs by LD50 standard method. Format: organism-based. Further details: dose 500 mg/kg, route intraperitoneal. Particulars: in vivo. In outline: (§2)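 Albino mice, 20-25 g, 9 groups of 6; test agents dissolved in DMSO and given intraperitoneally at 500, 750 and 1000 mg/kg body weight; controls received DMSO only. Toxic symptoms, mortality and postmortem findings recorded 24 h after administration; LD50 computed by formula from largest dose killing all animals, mean dead between successive groups, dose factor and group size.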

Series [4] has as its system Mus musculus. The series can be described thus: Toxicity in albino mouse at 1000 mg/kg, ip assessed as mortality after 24 hrs by LD50 standard method. Format: organism-based. The arrangement: dose 1000 mg/kg, route intraperitoneal. Particulars: in vivo. In outline: as §2
The subject of series [5] is Rattus norvegicus. Description: Antiinflammatory activity against carrageenan-induced paw edema in Wister albino rat at 50 mg/kg, ip administered 1 hr before inflammation induction assessed after 1 hr. Format: functional. As to conditions: route intraperitoneal. In a few lines:
as §1

Series [6] relates to Rattus norvegicus. The series can be described thus: Antiinflammatory activity against carrageenan-induced paw edema in Wister albino rat at 50 mg/kg, ip administered 1 hr before inflammation induction assessed after 2 hrs. It is filed as functional. Particulars: route intraperitoneal. In a few lines:
as §1

The test system of series [7] is Rattus norvegicus. The series can be described thus: Antiinflammatory activity against carrageenan-induced paw edema in Wister albino rat at 50 mg/kg, ip administered 1 hr before inflammation induction assessed after 3 hrs. Particulars: route intraperitoneal. It is filed as functional. In outline:
as §1

Series [8] has as its system Mus musculus. Description: Toxicity in albino mouse at 750 mg/kg, ip assessed as mortality after 24 hrs by LD50 standard method. Format: organism-based. The arrangement: dose 750 mg/kg, route intraperitoneal. As to conditions: in vivo. In outline: as §2
The test system of series [9] is Rattus norvegicus. Description: Antiinflammatory activity against carrageenan-induced paw edema in Wister albino rat at 10 mg/kg, ip administered 1 hr before inflammation induction assessed after 3 hrs. As to conditions: route intraperitoneal. Format: functional. In a few lines: as §1
Series [10] concerns Rattus norvegicus. The series can be described thus: Antiinflammatory activity against carrageenan-induced paw edema in Wister albino rat at 10 mg/kg, ip administered 1 hr before inflammation induction assessed after 4 hrs. Format: functional. Particulars: route intraperitoneal. In outline:
as §1

For series [11], the system named is Rattus norvegicus. Description: Antiinflammatory activity against carrageenan-induced paw edema in Wister albino rat at 10 mg/kg, ip administered 1 hr before inflammation induction assessed after 1 hr. It is filed as functional. Particulars: route intraperitoneal. In outline: as §1
For series [12], the system named is Rattus norvegicus. Description: Antiinflammatory activity against carrageenan-induced paw edema in Wister albino rat at 10 mg/kg, ip administered 1 hr before inflammation induction assessed after 2 hrs. It is filed as functional. Particulars: route intraperitoneal. In outline:
as §1

`S=C(Nc1ccccc1)Nc1ccccc1SCCCSc1ccccc1NC(=S)Nc1ccccc1` displayed an inhibition in vivo at 50 mg/kg in series [1] of 38%. Besides, the Ratio in series [2] is reported as 0.66.
As for `O=C1Nc2ccc(cc2)NC(=O)Nc2ccccc2SCCCSc2ccccc2N1`, the inhibition in vivo at 50 mg/kg in series [1] came to 48.9%; in series [5], 45.4%; in series [6], 44%; in series [7], 46.6%. The Activity entry in series [3], in series [4] and in series [8] was “Non-toxic” throughout. Further, the Ratio in [2] was 0.85.
As to `O=C(Nc1ccc(Cl)c(Cl)c1)Nc1ccccc1SCCCSc1ccccc1NC(=O)Nc1ccc(Cl)c(Cl)c1`, the inhibition in vivo at 50 mg/kg in series [1] came to 28.3%. Moreover, the Ratio in [2] is 0.49.
Take `COc1ccc(NC(=O)Nc2ccccc2SCCSc2ccccc2NC(=O)Nc2ccc(OC)cc2)cc1`: the inhibition in vivo at 50 mg/kg in series [1] is 51.9%; in series [5], 35.2%; in series [6], 38.4%; in series [7], 39.2%. The Activity entry in [3], in [4] and in [8] was “Non-toxic” each time. Besides, in [2], the Ratio is 0.9.
Take `COc1ccc(NC(=O)Nc2ccccc2SCCCSc2ccccc2NC(=O)Nc2ccc(OC)cc2)cc1`: 50 mg/kg produced 35% inhibition in vivo in series [1]. Further, in series [2], the Ratio came out at 0.61.
For `CCNC(=O)Nc1ccccc1SCCSc1ccccc1NC(=O)NCC`, in that order: 33.1% and 0.57.
As for `S=C(Nc1ccccc1)Nc1ccccc1SCCSc1ccccc1NC(=S)Nc1ccccc1`, in series [1], the inhibition in vivo at 50 mg/kg stood at 43.3%. Also, the Ratio in series [2] is 0.75.
Taken in the same sequence, the figures for `O=C(Nc1ccccc1)Nc1ccccc1SCCSc1ccccc1NC(=O)Nc1ccccc1` were 32.8% and 0.57.
In series [1], `O=C(Nc1ccccc1)Nc1ccccc1SCCCSc1ccccc1NC(=O)Nc1ccccc1` showed an inhibition in vivo at 50 mg/kg of 29.6%. Further, the Ratio in series [2] is on record as 0.51.
In turn, `O=C1Nc2ccc(cc2)NC(=O)Nc2ccccc2SCCSc2ccccc2N1` had an inhibition in vivo at 50 mg/kg in series [1] of 34.9%. Further, the Ratio in series [2] came out at 0.61.
For `O=C(Nc1ccc(Cl)c(Cl)c1)Nc1ccccc1SCCSc1ccccc1NC(=O)Nc1ccc(Cl)c(Cl)c1`, in that order: 7.1% and 0.12.
On to `CCNC(=O)Nc1ccccc1SCCCSc1ccccc1NC(=O)NCC`, for which the inhibition in vivo at 50 mg/kg in series [1] came out at 42.1%. The Ratio in series [2] turned out to be 0.73.
Consider `COc1ccc2c(c1)c(CC(=O)O)c(C)n2C(=O)c1ccc(Cl)cc1` [INDOMETHACIN], for which the inhibition in vivo at 10 mg/kg in series [9] was 50.1%; in series [10] it was 57.6%; in series [11] it was 50.5%; in series [12], 48.2%.
